One test concerns KB 3-1. The experiment in a line: Concentration required to kill human epidermoid KB-3-1 cell lines containing very low levels of P-glycoprotein after 3 days of continuous exposure. The settings on record: KB 3-1, 72 h. It is filed as functional, cell-based. The essentials: (§1)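 KB-3-1, KB85 and KBV1 cells were plated at densities set to reach 60–90% confluence at analysis. Compounds were serially diluted in medium as 2× stocks and added in duplicate. After 3 days of incubation, cell survival was read by SRB assay and reported as IC50.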

Test [1] relates to KB. The experiment in a line: Concentration required to kill human epidermoid KBV1 cell lines containing very high levels of P-glycoprotein after 3 days of continuous exposure. It is filed as functional, cell-based. As to conditions: 72 h. The essentials: as §1
The next test has as its system KB85 (Homo sapiens). The experiment in a line: Concentration required to kill human epidermoid KB85 cell lines containing moderate levels of P-glycoprotein after 3 days of continuous exposure. The settings on record: KB85, 72 h.
For test [2], the species on record is Bos taurus. The experiment in a line: Percent inhibition of bovine microtubule-assisted protein (MAP) rich tubulin polymerisation at concentration of 0.3 uM; Not applicable. The test is classed as functional. The essentials:
(§2)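 Bovine MAP-rich tubulin (final 1.5 mg/mL) was prepared in cold PEM buffer (80 mM NaPIPES pH 6.9, 1 mM MgCl2, 1 mM EGTA) with 1 mM GTP and spun at 12,000g for 10 min at 4 C. It was added to duplicate compound wells (final 0.3 µM); controls held 0.3% DMSO. A340 was read every minute for 60 min at 24 C.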

For test [3], the system named is Mus musculus. The experiment in a line: Minimum tolerated dose against Lox melanoma human xenograft models in athymic mice. The test is classed as functional. (In general: A xenograft is tissue or cells of one species grown in another, often human tumour cells in immunodeficient mice.)
The species entered for test [4] is Bos taurus. The experiment in a line: Percent inhibition of bovine microtubule-assisted protein (MAP) rich tubulin polymerisation at concentration of 0.3 uM; (result for 2). It is filed as functional. The procedure, abridged:
as §2

Test [5] has as its system KB. The experiment in a line: Concentration required to kill 50% of human epidermoid KBV1 cell lines containing very high levels of P-glycoprotein after 3 days of continuous exposure. It is filed as functional, cell-based. As to conditions: 72 h. The procedure, abridged:
as §1

Test [6] concerns Mus musculus. The experiment in a line: Minimum effective dose against Lox melanoma human xenograft models in athymic mice. The test is classed as functional. The essentials: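 Lox melanoma cells (1.5–7 × 10^6) were injected sc into athymic mice. At 80–100 mg tumour mass, animals were randomised into groups of 5 or 10 and dosed iv in saline. Tumour length and width were measured weekly, with mass = (L·W²)/2. Relative tumour growth and %T/C were calculated.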

For test [7], the species on record is Bos taurus. The experiment in a line: Percent inhibition of bovine microtubule-assisted protein (MAP) rich tubulin polymerisation at concentration of 0.3 uM. It is filed as functional. The procedure, abridged:
as §2

The source made the active and inactive calls. The rule behind the calls is not given here. A value given as a limit tells only on which side of the number the result lay.

What is called IC50 is the point on the concentration scale where inhibition reaches its midpoint. Low values mean higher potency, high ones lower potency. By Inhibition is commonly meant the change of the read-out against control, counted positive when it falls.

On to `CN[C@H](C(=O)N[C@H](C(=O)N(C)[C@H](/C=C(\C)C(=O)O)C(C)C)C(C)(C)C)C(C)(C)c1cn(C)c2ccccc12` [HEMIASTERLIN], for which the IC50 in the test with KB 3-1 came out at 0.3 nM; in the test with KB [1] it was 76 nM; with KB85 (Homo sapiens), 1 nM. The inhibition result in the test filed under Bos taurus [2] was “inactive”.

`CN[C@H](C(=O)N[C@H](C(=O)N(C)[C@H](/C=C(\C)C(=O)O)C(C)C)C(C)(C)C)C(C)(C)c1ccc(C)c(C)c1` gave an MTD in the test on Mus musculus [3] of more than 1 mpk. The Inhibition in the test listed under Bos taurus [4] and in the test filed under Bos taurus [7] was 88% in each case. The IC50 with KB 3-1 was determined as 0.4 nM; with KB85 (Homo sapiens), 1.13 nM; with KB [5], 39 nM. Also, the MED with Mus musculus [6] came out at 0.2 mpk.

The values are drawn from ChEMBL document CHEMBL1137922, “Synthesis and activity of novel analogs of hemiasterlin as inhibitors of tubulin polymerization: modification of the A segment” (Bioorg Med Chem Lett, 2004).
